Shown are actives, neighbours in structure and some others; about 2.5% of the full set was active somewhere.
NPY Y2 blocker – antagonists of human neuropeptide Y receptor Y2; P49146; NPY-Y2 expressing cells, antagonist mode; inhibition, % at 2.7 µM; 140,000 tested, 0.99% active; AID 793; in the data active = inhibition above about 17%
NPY1 pot ag – human NPY-Y1 potentiation or agonism, primary screen; P25929; 220,000 tested, 0.37% active; NPY-Y1 expressing cells, potentiator/agonist activation; activation, % at 3.6 µM; in the data active = activation above about 33%, passing the limit was not always enough;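 also: cells stimulated with NPY at EC10 then isoproterenol at EC100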
Target sequence (P25929 whole entry, looked up): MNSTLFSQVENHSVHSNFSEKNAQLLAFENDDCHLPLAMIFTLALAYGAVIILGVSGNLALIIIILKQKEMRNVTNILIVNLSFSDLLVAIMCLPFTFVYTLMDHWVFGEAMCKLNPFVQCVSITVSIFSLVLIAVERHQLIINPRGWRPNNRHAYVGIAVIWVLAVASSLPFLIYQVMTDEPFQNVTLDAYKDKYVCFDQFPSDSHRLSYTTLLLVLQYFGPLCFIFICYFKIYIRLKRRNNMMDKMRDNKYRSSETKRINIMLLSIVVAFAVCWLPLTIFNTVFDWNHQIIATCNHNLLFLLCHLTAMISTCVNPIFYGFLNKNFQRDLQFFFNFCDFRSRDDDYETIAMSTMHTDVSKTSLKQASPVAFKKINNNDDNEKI
NPY2 pot ag – potentiators or agonists of human neuropeptide Y receptor Y2 | activation, % at 3.6 µM | P49146 | 220,000 tested, 0.45% active | cells expressing NPY-Y2, potentiator/agonist read-out; in the data active = activation above about 27%;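 also: cells stimulated with NPY near EC25 plus isoproterenol at EC100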
NPY-Y1 antag – antagonists of human neuropeptide Y receptor Y1. AID 1040. 200,000 tested, 1% active. HEK293-CNG Y1 cells, membrane potential fluorescence; NPY at EC95, then isoproterenol. inhibition, % at 3.6 µM;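 active = inhibition above the campaign mean inhibition of all tested compounds plus 3 SD, cut at about 20% in these data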
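Material: HEK293 Y1/CNG channel cell line; also added: NPY (25 nM), isoproterenol (1 µM), Ro 20-1724 (25 µM); doses: one concentration, 3.6 µM, in 0.4% DMSO; schedule: compound incubation 1 h at room temperature, readout 45 min post-stimulation; technique: membrane potential fluorescence; measure: fluorescence ratio normalized to % inhibition between controls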
Ins promoter up – MIN6 insulin promoter up-regulation; MIN6 insulin promoter-GFP reporter, high-content imaging; hits give high values; z-score at 5 µM; 190,000 tested, 0.3% active; AID 1625;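 active = z-score above 3 at 5 µM with at least 500 cells counted in the well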
INS promoter inh – TRM-6 insulin promoter activity inhibition | inhibition, % at 2 µM | TRM-6 cells, insulin promoter-eGFP reporter, imaging; reporter expression induced with tamoxifen | AID 1273 | 130,000 tested, 0.9% active;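 active = inhibition above the mean plus 3 SD, with well images judged a real hit on visual review, cut at about 60% in these data, passing the limit was not always enough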
Numbers stand for hits; . = inactive; ? = inconclusive; / = no result shown.

SMILES	NPY Y2 blocker	NPY1 pot ag	NPY2 pot ag	NPY-Y1 antag	Ins promoter up	INS promoter inh
Cc1nc2ccccc2nc(C)c1=NOCc1ccccc1Cl	.	.	.	.	.	.
O=C(c1ccccc1)c1ccc(OCCCCN2CCCCC2)cc1	.	.	.	.	.	.
CN(C)CCCN(C(=O)CCc1ccccc1)c1nc2c(F)cccc2s1	.	.	.	.	.	.
CCOC(=O)N1CCC(n2c(SCC(=O)NCc3ccccc3)nc3ccccc3c2=O)CC1	.	.	.	.	.	/
CCCCCCn1c(CN2CCN(CCO)CC2)nc2c1c(=O)n(C)c(=O)n2C	.	.	.	.	.	100
CC(C)(C)C1(C)OC(=O)C(=Cc2ccc(OCC(=O)Nc3ccccc3)cc2)C(=O)O1 (configuration not stated)	.	.	.	.	.	.
O=c1[nH]cc([N+](=O)[O-])cc1Br	.	.	.	.	.	.
CC1CCC(C(C)C)C(OCC(O)CNC(C)C)C1 (configuration not stated)	/	107	98	/	.	/
CCOc1ccccc1CN1CCN(Cc2[nH]c3ccccc3c2C)CC1CCO (configuration not stated)	/	.	.	21	.	/
COc1ccc(NS(=O)(=O)c2c(C)cc(C)cc2C)cc1	.	.	.	.	.	.
COc1ccc(C(=O)N(CN2CCCC2=O)c2ccc(C)cc2)cc1	.	.	.	.	3.42	/
CCc1nnc(NC(=O)CSc2nnc(Cc3ccc(OC)cc3)o2)s1	.	.	.	.	.	/
CCOC(=O)c1c(NC(=O)CSc2nc3ccccc3s2)sc(C(C)=O)c1C	22	.	.	39	?	/
CN(c1ccccc1C(=O)Nc1ccc(F)c(Cl)c1)S(C)(=O)=O	/	.	.	.	.	/
Cc1cc(C)c(S(=O)(=O)Nc2ccc(OCC(=O)O)cc2)c(C)c1	.	47	51	.	.	/
Cc1ccc(S(=O)(=O)Nc2ccc(Br)cc2/C=N/n2cnnc2)cc1	.	49	47	.	.	.
CC(=O)c1ccc(NC(=O)Nc2ccc(NS(=O)(=O)c3ccc(C)cc3)cc2)cc1	.	45	40	.	.	.
c1ccc(Cn2c(CNc3nc4ccccc4n3CCN3CCCCC3)nc3ccccc32)cc1	27	.	.	.	.	/
O=C(NCc1ccc2c(c1)OCO2)c1cc([N+](=O)[O-])ccc1N1CCCCC1	23	.	.	25	.	.
N/C(CN1CCSCC1)=N\OCc1c(F)cccc1Cl	/	.	.	/	.	/
Cc1c(C(=O)OCC(=O)N(C)C2CCS(=O)(=O)C2)oc2ccc(Br)cc12 (configuration not stated)	/	.	.	/	.	/
CCOC(=O)c1c(C)n(C)c2ccc(O)c(CN3CCN(C)CC3)c12	.	.	.	.	.	/
COC(=O)c1cnc(N2CCOCC2)nc1C(F)(F)F	/	.	.	/	.	/
O=C(CSc1ncccn1)NC(=O)Nc1ccc2c(c1)OCCO2	/	.	.	.	.	.
O=C(NC(Cc1c[nH]c2ccccc12)C(=O)O)/C(=C/c1ccc2c(c1)OCO2)NC(=O)c1ccccc1 (configuration not stated)	/	.	.	.	/	72.7
SMILES	NPY Y2 blocker	NPY1 pot ag	NPY2 pot ag	NPY-Y1 antag	Ins promoter up	INS promoter inh
CCOC(=O)Cn1c(=O)oc2cc(S(=O)(=O)NC3CCCc4ccccc43)ccc21 (configuration not stated)	.	63	37	.	.	/
O=C(NCc1ccc2c(c1)OCO2)C1(S(=O)(=O)c2ccccc2)CC1	.	.	.	.	/	93.3
O=C(Nc1ccc(-n2ccc(C(F)(F)F)n2)cc1)Nc1cccc(Cl)c1	/	52	40	/	.	/
COc1ccc(C(=O)C2CCCN(C(=O)Cn3nc(C)cc3C)C2)cc1F (configuration not stated)	/	.	.	/	.	/
C[n+]1cc(C(=O)N2CCCCC2)ccc1/C=C/c1c[nH]c2ccccc12	/	.	.	.	3.95	/
CC(C)=NNc1nc2c(c(=O)n(C)c(=O)n2C)n1CCc1ccccc1	/	.	.	.	4.2	/
CCN1CCN(c2ncnc3c2oc2nc(C(C)C)c4c(c23)CCC4)CC1	/	/	/	/	.	/
CCCCCCN=C(C)c1ccccc1O	/	.	.	/	.	/
Cc1ccc(/C=C2/C(=O)N(c3ccccc3)C(=S)N2C)o1	.	.	.	.	.	.
CCOC(=O)C1=C(CC)Nc2ccccc2N/C1=N\S(=O)(=O)c1ccc2ccccc2c1	/	.	.	.	.	.
COc1ccc(/C=C\C(=O)c2c(O)ccc3c(C)cc(=O)oc23)cc1	.	.	.	.	.	.
Cc1nc(-c2ccccc2)sc1C(N)=O	.	.	.	.	.	.
Cc1ccccc1OCC(=O)OC1CCN(C)CC1	.	.	.	.	8.59	.
C=CCc1cccc(CNc2c(C)n(C)n(-c3ccccc3)c2=O)c1O	.	.	.	.	.	76
O=C1Nc2ccc(F)cc2C12Nc1ccccc1-c1nnc(SCc3ccccc3)nc1O2 (configuration not stated)	.	.	.	.	/	75
CCCCCCc1cc2cc(S(=O)(=O)c3ccc(F)cc3)c(=O)oc2cc1O	.	.	.	.	.	/
O=C1NC(=O)C(CC(=O)N(Cc2cccs2)C2(C(=O)NC3CCCC3)CCCCC2)N1 (configuration not stated)	.	.	.	.	.	.
CCCCOc1ccc(Br)cc1/C(C)=N/NC1=NCCN1	50	.	.	50	/	.
Cc1cc2c(OCC(O)CN3CCCCC3)cccc2[nH]1 (configuration not stated)	/	110.0	100.9	.	.	.
CN(Cc1ccccc1)Cc1nc2c(c(=O)n(C)c(=O)n2C)n1CCc1ccccc1	23	.	.	22	/	.
CCNC(=O)C1CC(=O)N(CCCc2ccccc2)C(=Nc2ccccc2)S1 (configuration not stated)	/	.	.	/	.	/
O=C(Nc1ccccc1)C1C2CCC3C(CCC21)C3(Cl)Cl (configuration not stated)	.	.	.	20.6	.	.
COc1ccc(NC(=O)c2[nH]c(C)c(C(C)=O)c2C)cc1Cl	.	.	.	.	3.8	.
CNC(=O)COC(=O)/C=C/c1cccc(F)c1	/	.	.	.	.	.
